# Hit rate of the full screen: of about 360,000 compounds, about 3,600 (1%) were called active. What follows is part of a selection rich in actives, with near analogues and random picks from the rest. A number with no mark means an inactive call.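 How the source made its calls: active means activation above the mean activation of all test compounds in the run plus 3 SD (cut at about 38% in these data); inactive means the rest.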
# Target: Trace amine-associated receptor 1 (Homo sapiens) (UniProt Q96RJ0)
# Sequence (Q96RJ0 whole entry, looked up): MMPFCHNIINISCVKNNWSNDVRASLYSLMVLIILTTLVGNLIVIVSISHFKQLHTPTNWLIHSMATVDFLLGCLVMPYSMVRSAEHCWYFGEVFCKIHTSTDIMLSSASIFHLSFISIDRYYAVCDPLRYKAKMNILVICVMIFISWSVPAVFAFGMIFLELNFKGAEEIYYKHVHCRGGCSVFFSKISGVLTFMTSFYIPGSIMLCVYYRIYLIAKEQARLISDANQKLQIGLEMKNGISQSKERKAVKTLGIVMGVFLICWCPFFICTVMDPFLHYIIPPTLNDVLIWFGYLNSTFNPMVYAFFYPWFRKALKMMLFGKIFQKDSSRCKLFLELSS
# Assay: human TAAR1 agonists, primary screen, Fluo-8 calcium fluorescence, CHO RD-HGA16 cells (AID 624467)
# Conditions: CHO RD-HGA16 TAAR1, Fluo-8 calcium fluorescence; at 3 µM; active compounds read high; vehicle wells 0%, saturating PEA agonist 100%
# Procedure, shortened: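 Signal – calcium-sensitive Fluo-8 signal, excitation 470-495, emission 515-575 nm · System – RD-HGA16 (CHO) cells co-expressing Gα16 and hTAAR1 · Incubation – 17-24 h seeding, 75 min 37 °C dye, 30 min RT · Compound dosing – 3 µM single concentration · Repeats – no replicates (n 1)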
row,Structure (SMILES),activation
1,CC(C)Oc1ccc(/C=N/NC(=O)c2nnn(-c3nonc3N)c2CN(C)C2CCCCC2)cc1,19.2%
2,Nc1ncnc2c1ncn2[C@@H]1O[C@H](C(=O)N[C@@H](CCc2ccccc2)C(=O)NCC(=O)N2CCOCC2)[C@@H](O)[C@H]1O,0.02%
3,CC1(Oc2ccccc2-c2ccno2)CCN(Cc2ccc(-c3ccccc3)o2)C1 (configuration not stated),1.77%
4,C[C@H]1CN([C@@H](C)CO)S(=O)(=O)c2ccc(Br)cc2O[C@H]1CN(C)C(=O)c1cnccn1,1.33%
5,O=C(Nc1ccc(F)cc1)Nc1nnc([C@H]2C[C@H](O)[C@@H](CO)O2)s1,45% (active)
6,CC(C)[C@H](NC(=O)N1CCn2c1nc1ccccc12)C(=O)NCc1ccc2c(c1)OCO2,3.58%
7,COCc1nc2ccccc2n1Cc1ccccc1Br,12.1%
8,Cc1ccc(C)c(CN2CCC(CNC(=O)C3CCCN(c4ncnc5c4nc4n5CCCCC4)C3)CC2)c1 (configuration not stated),-0.04%
9,O=C1NC[C@H](CCCCN2C[C@H](Cc3ccc(O)cc3)N(CC3CCCCC3)C(=O)C2=O)N(CCc2ccccc2)C1=O,-0.06%
10,CCOc1ccc(NC(=O)N2CC=C(n3c(=O)[nH]c4ccccc43)CC2)cc1,15.9%
11,O=C1CCCC(O)=C1C=NCCc1ccccc1,60.6% (active)
12,O=C(NC1CCCC1)c1cc(-c2ccccc2)on1,2.47%
13,COc1ccc(CCNC(=O)COC(=O)Cc2ccccc2F)cc1,2.06%
14,CN(C)CCCN(C(=O)c1ccc(S(=O)(=O)N2CCCc3ccccc32)cc1)c1nc2ccc(F)cc2s1,58.5% (active)
15,O=C(NCc1ccccc1)[C@H]1CCCN1C(=O)[C@@H]1CCCN1C(=O)c1ccc(Cl)cc1Cl,0.11%
16,CCCCn1c(N)c(N(CC(C)C)C(=O)C2CSC3(C)CCC(=O)N23)c(=O)[nH]c1=O (configuration not stated),4.3%
17,Cc1cc(=O)oc2c(C)c(OCC(=O)NCCN3CCOCC3)ccc12,43.2% (active)
18,CN(C)C(CNC(=O)c1cccc(S(=O)(=O)Nc2ccc(Br)cc2)c1)c1ccco1 (configuration not stated),16.7%
19,CC(C)CNc1cccc2c1S(=O)(=O)N[C@H](C)CO2,-0.59%

row,Structure (SMILES),activation
1,CN(C)CCCN(C(=O)c1ccc(S(=O)(=O)N2CCCCCC2)cc1)c1nc2ccc(Br)cc2s1,58.3% (active)
2,COc1ccc2cc(-c3[nH]ncc3CNCCn3nc(C)cc3C)ccc2c1,44% (active)
3,Cc1ccn2c(=O)c(C(=O)NCCC3=CCCCC3)c(O)nc2c1,75.2% (active)
4,C[C@H]1CN([C@@H](C)CO)C(=O)CCCn2nncc2CO[C@@H]1CN(C)C(=O)Nc1ccc(N2CCN(C)CC2)cc1,0.67%
5,Cc1ccc(C2(C)NC(=O)N(CC(=O)Nc3ccccc3C(=O)N3CCCCC3)C2=O)cc1 (configuration not stated),9.97%
6,Cn1nccc1NC(=O)CC(CC(=O)O)c1ccccc1 (configuration not stated),1.46%
7,C#CCOc1ccc(/C=C2/C(=O)ON=C2C)cc1OCC,26.1%
8,COc1ccc(NC(=O)C2(C)Cc3c(-c4ccc(C(N)=O)cc4)ccnc3O2)cc1 (configuration not stated),1.37%
9,Cn1cnc2c1c(=O)n(Cc1c(Cl)cccc1Cl)c(=O)n2C,1.55%
10,Cc1cccc(OCCNC(=S)NC(=O)c2cccnc2)c1,-0.63%
11,Cc1cc(C)c2cc(C#N)c(N3CCNCC3)nc2c1,69.6% (active)
12,COc1ccc(OCC(O)CNC(=O)Nc2ccc(Cl)cc2)cc1 (configuration not stated),9.53%
13,CCOc1ccc(-n2c(SCC(=O)NC3CCS(=O)(=O)C3)nnc2-c2cccnc2)cc1 (configuration not stated),-0.1%
14,COC(=O)C1=C(C)NC(=S)NC1c1ccc(OC)cc1 (configuration not stated),1.73%
15,O=C(COC(=O)Cc1ccccc1F)NCCc1ccccc1,47.4% (active)
16,CCC1CCCCN1C(=S)NC(=O)c1ccco1 (configuration not stated),4.61%
17,Cc1nc2c(C(=O)NCc3cccs3)cnn2c(C)c1Cc1ccc(F)cc1,-1.18%
18,Nc1cc(=O)n(Cc2ccccc2)c(=O)n1Cc1ccccc1,1.88%
19,O=Cc1c(NCCCN2CCCC2=O)c2ccccc2[nH]c1=O,1.42%

row,Structure (SMILES),activation
1,CC1CCC2(CC1)NC(=O)N(CC(=O)c1ccc3c(c1)OCO3)C2=O (configuration not stated),1.46%
2,CCOC(=O)[C@]12CCCC=C1N(CCC1=CCCCC1)C(=O)[C@H](CC(=O)NCCCOC)C2,-0.95%
3,O=C1NC[C@H](CCCCN2CCN(CCc3ccccc3)C(=O)C2=O)N(CC2CCCCC2)C1=O,1.95%
4,Cc1ccc(C2NC(C(=O)O)CS2)cc1 (configuration not stated),6.54%
5,CN1C(=O)/C(=N/OC(=O)c2ccccc2Br)c2ccccc21,2.86%
6,COc1cc(NC(=O)CN2C(=O)NC(C)(c3ccc(OC(F)F)cc3)C2=O)cc(OC)c1OC (configuration not stated),5.76%
7,CSc1nc(N)c(C#N)c(-c2ccccc2Cl)c1C#N,56.9% (active)
8,CNC(=O)CSc1nnc(CCc2ccccc2)n1-c1ccccc1,5.04%
9,COC(=O)[C@H](Cc1ccccc1)NC(=O)N1CC(C)OC(C)C1 (some centres not stated),-0.71%
10,Cc1noc(C)c1NC(=O)Nc1ccc2c(c1)C(=O)N([C@H](C)CO)C[C@H](C)[C@H](CN(C)Cc1ccncc1)OCCCC[C@@H](C)O2,2.28%
11,CC(=NNC(N)=O)c1ccc(Cl)c(-n2cccc2)c1,0.51%
12,O=C(C(=O)N1CCC(CNS(=O)(=O)Cc2ccccc2)CC1)c1cc2ccccc2o1,3.18%
13,c1ccc(C2CNCc3c2ccc2ccccc32)cc1 (configuration not stated),82% (active)
14,COc1ccc2nc3n(c(=O)c2c1)-c1ccc(Cl)cc1C(=O)NC3Cc1ccccc1 (configuration not stated),4.87%
15,COC(=O)C1=C(C)N(Cc2ccc(F)cc2)C(=S)NC1c1cccc(Cl)c1 (configuration not stated),-0.89%
16,Cc1ccc(C(=O)NC(C)c2ccccc2)cc1Br (configuration not stated),-1.3%
17,CCCCOCC1CN(CCCC)S(=O)(=O)c2c(Oc3ccc(F)cc3)cccc2O1 (configuration not stated),1.51%
18,CCOc1ccc(Cn2nnc(C(=O)NCc3ccccc3)c2N)cc1,83.3% (active)
19,CCCCN1C(=O)C(CC(=O)NC(c2ccccc2)c2ccccc2)CC(C(=O)N2CCOCC2)=C1C (configuration not stated),0.19%

# From PubChem BioAssay AID624467 (The Scripps Research Institute Molecular Screening Center, 2012)
